Values after ≈ are worked out from the molar mass of the structure shown.
Key:
Plasmodium falciparum = assay: Antimalarial activity against Plasmodium falciparum 3D7A infected in human RBC after 48 hrs by [3H]-hypoxanthine incorporation assay; assay type: functional
serum albumin = serum albumin (Homo sapiens, UniProt P02768); assay: Binding affinity to human serum albumin by HPLC method; assay type: ADME; settings: read-out: PB (converted)
[1] = Equilibrium solubility of compound in FaSSIF after 24 hrs by LC-MS method; assay type: physicochemical
[2] = Equilibrium solubility of compound in FeSSIF after 24 hrs by LC-MS method; assay type: physicochemical
[3] = Volume of distribution in CD1 mouse at […], iv as bolus dose by LC-MS/MS method; assay type: ADME, organism-based; settings: in vivo
[4] = Clearance in CD1 mouse at […], iv as bolus dose by LC-MS/MS method; assay type: ADME, organism-based; settings: in vivo
[5] = Half life in CD1 mouse at […], iv as bolus dose by LC-MS/MS method; assay type: ADME, organism-based; settings: in vivo
[6] = Cmax in CD1 mouse at 11.512 mg/kg administered via oral gavage by LC-MS/MS method; assay type: ADME, organism-based; set-up: dose 11.512 mg/kg, route oral; settings: in vivo, 11.51 mg/kg
How it was run: (§1)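 Specific pathogen-free female CD1 (Hsd:ICR) mice, 8 to 10 weeks old. Each compound was given as an intravenous dose and an oral dose at the levels listed. Parameters reported: Vd, clearance, t1/2, Cmax, Tmax, AUC0-t, AUC∞ and %F.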

[7] = Tmax in CD1 mouse at 11.512 mg/kg administered via oral gavage by LC-MS/MS method; assay type: ADME, organism-based; settings: in vivo
How it was run: (§2)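 Specific pathogen-free female CD1 (Hsd:ICR) mice, 8–10 weeks old, housed in the institutional animal facility. Each compound was given intravenously at a low dose and orally at a higher dose. Vd, clearance, t1/2, Cmax, Tmax, AUC0-t, AUC∞ and %F were derived from plasma exposure after each route.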

[8] = AUC (0 to t) in CD1 mouse at 11.512 mg/kg administered via oral gavage by LC-MS/MS method; assay type: ADME, organism-based; settings: in vivo; how it was run: as §1
[9] = AUC (infinity) in CD1 mouse at 11.512 mg/kg administered via oral gavage by LC-MS/MS method; assay type: ADME, organism-based; set-up: dose 11.512 mg/kg, time infinity, route oral; settings: in vivo, 11.51 mg/kg; how it was run: as §1
[10] = Oral bioavailability in CD1 mouse at 11.512 mg/kg administered via gavage by LC-MS/MS method; assay type: ADME, organism-based; settings: in vivo; how it was run: as §1
Plasmodium yoelii = assay: Schizontocidal activity against Plasmodium yoelii infected in CD1 mouse administered via oral gavage as qd for 4 days starting 1 hr post infection by YOYO-1 dye-based flow cytometric method; assay type: functional
How it was run: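 Blood schizontocidal activity was tested in a modified 4-day suppressive test in mice infected with P. yoelii. Four oral doses were given by gavage over four days.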

[11] = Volume of distribution in CD1 mouse at 1.45 mg/kg, iv as bolus dose by LC-MS/MS method; assay type: ADME, organism-based; settings: in vivo; how it was run: as §2
[12] = Clearance in CD1 mouse at 1.45 mg/kg, iv as bolus dose by LC-MS/MS method; assay type: ADME, organism-based; settings: in vivo; how it was run: as §1
[13] = Half life in CD1 mouse at 1.45 mg/kg, iv as bolus dose by LC-MS/MS method; assay type: ADME, organism-based; settings: in vivo; how it was run: as §1
[14] = Cmax in CD1 mouse at 8.7 mg/kg administered via oral gavage by LC-MS/MS method; assay type: ADME, organism-based; set-up: dose 8.7 mg/kg, route oral; settings: in vivo; how it was run: as §1
[15] = Tmax in CD1 mouse at 8.7 mg/kg administered via oral gavage by LC-MS/MS method; assay type: ADME, organism-based; settings: in vivo; how it was run: as §2
[16] = AUC (0 to t) in CD1 mouse at 8.7 mg/kg administered via oral gavage by LC-MS/MS method; assay type: ADME, organism-based; settings: in vivo; how it was run: as §1
[17] = AUC (infinity) in CD1 mouse at 8.7 mg/kg administered via oral gavage by LC-MS/MS method; assay type: ADME, organism-based; set-up: dose 8.7 mg/kg, route oral, time infinity; settings: in vivo; how it was run: as §1
[18] = Oral bioavailability in CD1 mouse at 8.7 mg/kg administered via gavage by LC-MS/MS method; assay type: ADME, organism-based; settings: in vivo; how it was run: as §2

serum albumin, sequence (P02768 whole entry): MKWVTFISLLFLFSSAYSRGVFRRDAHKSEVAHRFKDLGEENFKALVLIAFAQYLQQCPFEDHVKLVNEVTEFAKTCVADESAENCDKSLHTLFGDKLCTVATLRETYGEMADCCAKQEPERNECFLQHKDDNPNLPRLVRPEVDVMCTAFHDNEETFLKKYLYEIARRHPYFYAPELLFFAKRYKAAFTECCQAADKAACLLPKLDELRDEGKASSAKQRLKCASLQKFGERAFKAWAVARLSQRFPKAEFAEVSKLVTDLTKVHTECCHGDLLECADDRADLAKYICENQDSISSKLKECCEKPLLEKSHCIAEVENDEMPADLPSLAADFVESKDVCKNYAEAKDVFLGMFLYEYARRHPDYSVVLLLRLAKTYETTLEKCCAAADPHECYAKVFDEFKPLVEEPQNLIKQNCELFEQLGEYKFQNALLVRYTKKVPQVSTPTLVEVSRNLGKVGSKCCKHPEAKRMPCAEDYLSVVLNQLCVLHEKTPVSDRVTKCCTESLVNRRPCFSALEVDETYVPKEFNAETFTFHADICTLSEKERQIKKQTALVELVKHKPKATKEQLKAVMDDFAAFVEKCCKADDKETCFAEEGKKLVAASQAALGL

Compound: Cc1[nH]c(C)c(-c2ccc(-c3ccc(C(F)(F)F)cc3F)nc2)c(=O)c1Cl
- IC50 (Plasmodium falciparum): 10 nM
- fraction unbound (serum albumin): 0.05
- solubility thermodynamic at 24 h [1]: < 1 µg/mL
- solubility thermodynamic at 24 h [2]: 1.33 µg/mL (≈ 3.35 µM)
- Vd [3]: 0.75 L/kg
- clearance [4]: 0.26 mL/min/kg
- half-life [5]: 33.8 h
- Cmax [6]: 6380 ng/mL
- Tmax [7]: 10 h
- AUC(0-t) [8]: 204 µg·h/mL
- AUC(0-inf) [9]: 226 µg·h/mL
- bioavailability [10]: 30%
- ED50 (Plasmodium yoelii): 0.08 mg/kg

Compound: Cc1[nH]c(CO)c(-c2ccc(-c3ccc(OC(F)(F)F)cc3)nc2)c(=O)c1Cl
- IC50 (Plasmodium falciparum): 34 nM
- fraction unbound (serum albumin): 0.05
- Vd [11]: 1.11 L/kg
- clearance [12]: 1.76 mL/min/kg
- half-life [13]: 7.4 h
- Cmax [14]: 8540 ng/mL
- Tmax [15]: 1 h
- AUC(0-t) [16]: 110 µg·h/mL
- AUC(0-inf) [17]: 111 µg·h/mL
- bioavailability [18]: 133%
- ED50 (Plasmodium yoelii): 0.4 mg/kg
